Results as given in ChEMBL document CHEMBL4706687, “Synthesis and Pharmacological Evaluation of Novel Non-nucleotide Purine Derivatives as P2X7 Antagonists for the Treatment of Neuroinflammation” (J Med Chem, 2021).
Active and inactive are the calls of the source. The rule behind the calls is not given here.

How the values were obtained:
[1] = molecular target: T1, P2X purinoceptor 7 (Homo sapiens) (UniProt Q99572); assay: Antagonist activity at human P2X7 receptor expressed in HEK293 cells assessed as reduction in benzoyl-ATP-induced YO-PRO-1 dye uptake at 10 uM pre-incubated for 20 mins before YO-PRO-1 addition and measured after 25 mins by fluorescence plate reader analysis relative to control; format: cell-based; conditions: filed as antagonist, time 45.0 min
T1 sequence (whole entry): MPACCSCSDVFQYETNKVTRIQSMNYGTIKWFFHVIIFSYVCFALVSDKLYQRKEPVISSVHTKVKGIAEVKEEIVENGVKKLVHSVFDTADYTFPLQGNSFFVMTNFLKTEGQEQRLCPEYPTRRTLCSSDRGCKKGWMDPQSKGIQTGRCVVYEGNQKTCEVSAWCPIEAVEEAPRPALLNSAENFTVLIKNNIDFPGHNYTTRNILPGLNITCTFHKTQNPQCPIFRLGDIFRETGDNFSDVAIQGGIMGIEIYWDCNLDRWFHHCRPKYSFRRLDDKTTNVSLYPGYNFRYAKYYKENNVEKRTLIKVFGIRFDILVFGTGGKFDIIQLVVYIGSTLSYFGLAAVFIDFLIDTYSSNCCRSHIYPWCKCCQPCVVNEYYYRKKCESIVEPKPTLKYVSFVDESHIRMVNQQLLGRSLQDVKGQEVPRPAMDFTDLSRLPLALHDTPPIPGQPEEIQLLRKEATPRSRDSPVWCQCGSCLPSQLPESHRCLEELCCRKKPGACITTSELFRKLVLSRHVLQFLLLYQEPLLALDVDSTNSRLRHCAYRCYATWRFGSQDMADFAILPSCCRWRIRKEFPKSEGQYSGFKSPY
Summary of the method: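 Stably transfected hP2X7-HEK293 cells, 48 h after seeding, in Mg²⁺-free Krebs-HEPES (0.2 mM CaCl₂, pH 7.4). Compound preincubation 20 min, then YO-PRO-1 2 μM, then BzATP 30 μM. Fluorescence at 485/520 nm read for 25 min. Each well normalized to Fmax (0.5% Triton X-100) and Fmin (2 M MnCl₂): F = (Fx − F0)/(Fmax − Fmin). Triplicates from three cultures. IC50 is the concentration halving BzATP-induced uptake.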

[2] = molecular target: T1, P2X purinoceptor 7 (Homo sapiens); assay: Antagonist activity at human P2X7 receptor expressed in Xenopus laevis oocytes assessed as reduction in ATP-induced channel currents at 100 uM by TEVC electrophysiology assay relative to control; format: cell-based; conditions: Oocyte, filed as antagonist
Summary of the method: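 Oocytes injected with 50 nL His-tagged hP2X7 cRNA (0.5 mg/mL), kept 1–2 days at 16–18 °C. Recorded in low divalent-cation solution (90 mM NaCl, 0.5 mM CaCl₂, 5 mM HEPES) at −70 mV. ATP 300 μM for 2 s after 3 min static compound incubation. Current normalized to control amplitude. Triplicates from three oocytes, two frogs.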

Peritoneal macrophage = assay: Inhibition of Il-1beta production in LPS-stimulated C57BL/6 mouse peritoneal macrophages pre-incubated for 15 mins followed by ATP addition for 30 mins by ELISA method; format: functional, tissue-based; conditions: time 45.0 min
Summary of the method: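 Thioglycolate-elicited peritoneal macrophages from 6–8-week male C57BL/6 mice, 3 × 10⁵ cells/well. Primed 4 h with LPS 1 μg/mL (E. coli 026:B6), then serum-free DMEM with compound for 15 min, then ATP for 30 min. Supernatant IL-1β measured by ELISA, expressed as percent of ATP-only control. Triplicates from three mice.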

[3] = molecular target: T2, P2X purinoceptor 1 (Rattus norvegicus) (UniProt P47824); assay: Antagonist activity at rat P2X1 receptor expressed in Xenopus laevis oocytes assessed as reduction in ATP-induced channel currents at 100 uM by TEVC electrophysiology assay relative to control; format: cell-based; conditions: Oocyte
T2 sequence (whole entry): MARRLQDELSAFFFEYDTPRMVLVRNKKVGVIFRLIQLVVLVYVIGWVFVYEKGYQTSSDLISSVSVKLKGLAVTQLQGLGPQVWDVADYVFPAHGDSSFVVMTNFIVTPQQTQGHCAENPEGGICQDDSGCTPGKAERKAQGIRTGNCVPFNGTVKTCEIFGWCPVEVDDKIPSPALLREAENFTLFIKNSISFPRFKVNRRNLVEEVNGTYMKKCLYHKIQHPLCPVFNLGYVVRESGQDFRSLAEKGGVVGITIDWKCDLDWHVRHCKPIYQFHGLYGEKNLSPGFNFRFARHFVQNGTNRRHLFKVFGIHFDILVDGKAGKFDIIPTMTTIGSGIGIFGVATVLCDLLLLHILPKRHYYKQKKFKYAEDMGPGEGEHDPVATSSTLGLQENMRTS
Summary of the method: (§1)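 Two-electrode voltage clamp at −70 mV in low divalent-cation solution, oocytes incubated 1–2 days at 16–18 °C after 50 nL cRNA injection: rP2X1 and rP2X4 at 0.5 mg/mL, rP2X2 0.1 mg/mL, rP2X7 25 μg/mL. ATP 10 μM for rP2X1 and rP2X2, 30 μM for rP2X4 and rP2X7. Compound applied 3 min without perfusion. Currents normalized to control; three oocytes from two frogs.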

[4] = molecular target: T3, P2X purinoceptor 2 (Rattus norvegicus) (UniProt P49653); assay: Antagonist activity at rat P2X2 receptor expressed in Xenopus laevis oocytes assessed as reduction in ATP-induced channel currents at 100 uM by TEVC electrophysiology assay relative to control; format: cell-based; conditions: Oocyte; summary of the method: as §1
T3 sequence (whole entry): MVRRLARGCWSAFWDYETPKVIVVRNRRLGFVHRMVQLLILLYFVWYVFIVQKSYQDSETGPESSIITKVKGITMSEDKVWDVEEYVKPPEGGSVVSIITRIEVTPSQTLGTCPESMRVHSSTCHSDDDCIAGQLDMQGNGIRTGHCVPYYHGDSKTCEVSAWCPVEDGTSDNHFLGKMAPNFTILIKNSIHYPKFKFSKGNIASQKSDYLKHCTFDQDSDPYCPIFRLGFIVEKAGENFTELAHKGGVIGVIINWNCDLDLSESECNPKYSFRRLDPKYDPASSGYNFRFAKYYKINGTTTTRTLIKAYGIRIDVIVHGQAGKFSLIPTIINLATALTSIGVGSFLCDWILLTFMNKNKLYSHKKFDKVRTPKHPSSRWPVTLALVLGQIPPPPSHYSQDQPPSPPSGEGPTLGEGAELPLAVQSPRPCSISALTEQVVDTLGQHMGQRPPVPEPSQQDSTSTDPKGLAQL

For `O=C(Cn1cnc2c(Cl)ncnc21)c1ccc(Cl)cc1Cl`, the inhibition [1] was 63%, the inhibition [2] was 47% and the inhibition (Peritoneal macrophage) was “Dose-dependent effect”. For the same compound, the inhibition [3] was “inactive” and the inhibition [4] was “inactive”.
